Measured values of several laboratories.
Protocols differ between the studies behind these lines. ≈ marks a conversion by molar mass, not a printed value.

`CC[C@H](C)C[C@H](C)CCCCCCCCC(=O)N[C@H]1C[C@@H](O)[C@@H](NCCN)NC(=O)[C@@H]2[C@@H](O)CCN2C(=O)[C@H]([C@H](O)CCN)NC(=O)[C@H]([C@H](O)[C@@H](O)c2ccc(O)cc2)NC(=O)[C@@H]2C[C@@H](O)CN2C(=O)[C@H]([C@@H](C)O)NC1=O` has an MIC of 0.25 µg/mL (≈ 0.229 µM) (Nakaseomyces glabratus; microbial growth, broth dilution; ATCC15126; 48 h).
The MIC80 of `C#Cc1ccc(C=NNC(=O)c2ccc(COCCC)cc2)c(O)c1` is reported as 0.015 µg/mL (≈ 0.0446 µM) (Cryptococcus neoformans; microbial growth, broth dilution; pH 7.4).
`CC[C@@]1(O)C(=O)OCc2c1cc1n(c2=O)Cc2cc3ccccc3nc2-1` has an IC50 of 52.9 µM (SNB-19; cell growth or viability, SRB; 48 h).
`O=C1CCP(c2ccccc2)CC1` gave an IC50 of 73.3 µM (HaCaT; cell growth or viability, MTT; 72 h).
The inhibition of `COc1cnc(OC)n2nc(NS(=O)(=O)c3c(OCC(F)F)cccc3C(F)(F)F)nc12` is reported as 0.85% (HaCaT; cell growth or viability, CCK-8; 6.25 µM, 72 h).
For `CC[C@H](C)[C@@H]([C@@H](CC(=O)N1CCC[C@H]1[C@H](OC)[C@@H](C)C(=O)N[C@H](C)[C@@H](O)c1ccccc1)OC)N(C)C(=O)[C@@H](NC(=O)[C@@H](NC)C(C)C)C(C)C`, the IC50 was 0.00185 µM (Daudi; cell growth or viability, CCK-8).
For `C#Cc1ccc(C=NNC(=O)c2ccc(Br)cc2)c(O)c1`, the MIC80 was 0.03 µg/mL (≈ 0.0874 µM) (Cryptococcus neoformans; microbial growth, broth dilution; pH 7.4).
The inhibition of `N.N.[Cl][Pt][Cl]` is reported as 100% (OCI-LY19; cell growth or viability, ATP luminescence; 10 µM, 72 h).
`C#Cc1ccc(C=NNC(=O)c2ccc(COCC)cc2)c(O)c1` gave an MIC80 of 0.015 µg/mL (≈ 0.0465 µM) (Cryptococcus neoformans; microbial growth, broth dilution; pH 7.4).
`O=C1CCP(=S)(c2ccccc2)CC1` has an IC50 of 14.2 µM (HaCaT; cell growth or viability, MTT; 72 h).
With `C#Cc1ccc(C(=O)NN=Cc2c(O)cccc2C#C)cc1` the MIC80 was 0.015 µg/mL (≈ 0.052 µM) (Cryptococcus neoformans; microbial growth, broth dilution; pH 7.4).
For `S=P1(c2ccccc2)CCCCC1`, the IC50 was greater than 100 µM (HaCaT; cell growth or viability, MTT; 72 h).
